These results are taken from ChEMBL document CHEMBL3580575, “Monocarboxylate transporter 1 inhibitors as potential anticancer agents” (ACS Med Chem Lett, 2015).

Data set [1] concerns the target T1, Monocarboxylate transporter 1 (Rattus norvegicus, UniProt P53987).
T1 sequence (P53987 whole entry): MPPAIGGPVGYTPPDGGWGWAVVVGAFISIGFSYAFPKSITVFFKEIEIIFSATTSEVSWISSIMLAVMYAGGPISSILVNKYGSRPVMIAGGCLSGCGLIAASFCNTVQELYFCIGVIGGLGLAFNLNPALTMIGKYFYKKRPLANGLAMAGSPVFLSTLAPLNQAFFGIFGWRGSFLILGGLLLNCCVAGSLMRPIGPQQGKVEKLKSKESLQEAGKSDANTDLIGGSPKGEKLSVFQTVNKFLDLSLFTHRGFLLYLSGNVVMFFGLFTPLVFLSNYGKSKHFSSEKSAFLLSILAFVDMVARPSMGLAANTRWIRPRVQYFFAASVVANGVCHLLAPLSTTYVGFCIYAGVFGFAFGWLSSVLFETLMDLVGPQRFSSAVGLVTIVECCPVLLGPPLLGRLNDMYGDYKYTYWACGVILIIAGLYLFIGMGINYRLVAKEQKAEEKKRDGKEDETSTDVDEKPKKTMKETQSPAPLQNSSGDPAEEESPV
Kind of data set: Inhibition of MCT1-mediated lactate transport in rat RBE4 cells incubated for 15 mins by [14C]-lactate uptake assay. The format is cell-based. The essentials: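 MCT1 inhibition measured as [14C]-lactate uptake in rat brain endothelial RBE4 cells, which highly express MCT1 (Western blot). IC50 is the test-compound concentration causing 50% transport inhibition.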

Data set [2] can be described thus: Solubility in water. The format is physicochemical.
Data set [3] relates to Mus musculus. Kind of data set: Toxicity in CD1(ICR) mouse assessed as survival at 6.67 mg/kg, ip bid for 3 weeks. The format is organism-based. To be noted: in vivo, 504 h. The essentials:
(§1)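 Healthy ICR mice were given 6.67 mg/kg ip, twice daily, in 0.1% DMSO in saline for three weeks. Survival and body weight gain were recorded and compared with a control group.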

For data set [4], the system named is Mus musculus. As to the kind of experiment: Toxicity in CD1(ICR) mouse assessed as induction of weight gain at 6.67 mg/kg, ip bid for 3 weeks. To be noted: in vivo, 504 h. The format is organism-based. The essentials: as §1
Data set [5] relates to Mus musculus. As to the kind of experiment: Toxicity in CD1(ICR) mouse assessed as survival at 50 mg/kg, po bid for 3 weeks. The format is organism-based. To be noted: in vivo, 504 h. In a few lines:
(§2)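 In a follow-up systemic toxicity study, healthy ICR mice were dosed at 50 mg/kg either by oral gavage twice daily or ip once daily. Mortality and body weight gain were compared with a control group.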

Data set [6] deals with Mus musculus. Kind of data set: Toxicity in CD1(ICR) mouse assessed as induction of weight gain at 50 mg/kg, po bid for 3 weeks. The format is organism-based. To be noted: in vivo, 504 h. The essentials: as §2
The subject of data set [7] is Mus musculus. Kind of data set: Toxicity in CD1(ICR) mouse assessed as survival at 50 mg/kg, ip qd for 3 weeks. The format is organism-based. To be noted: in vivo, 504 h. In a few lines: as §2
The subject of data set [8] is Mus musculus. As to the kind of experiment: Toxicity in CD1(ICR) mouse assessed as induction of weight gain at 50 mg/kg, ip qd for 3 weeks. The format is organism-based. To be noted: in vivo, 504 h. The essentials: as §2
The nature of data set [9]: Tmax in CD1(ICR) mouse at 100 mg/kg, ip by LC-MS/MS method. The format is ADME, organism-based. To be noted: in vivo. The essentials: (§3)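 Preliminary pharmacokinetics in ICR mice. Sixty mice were split into two groups and given 100 mg/kg, one group intraperitoneally and the other intragastrically.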
Data set [10] is described as follows: Tmax in CD1(ICR) mouse at 100 mg/kg, ig by LC-MS/MS method. The format is ADME, organism-based. To be noted: in vivo, po. The essentials: as §3
Data set [11] concerns Mus musculus. As to the kind of experiment: Drug elimination in CD1(ICR) mouse at 100 mg/kg, ip by LC-MS/MS method. The format is ADME, organism-based. To be noted: in vivo. In a few lines:
as §3

Data set [12] concerns Mus musculus. Kind of data set: Drug elimination in CD1(ICR) mouse at 100 mg/kg, ig by LC-MS/MS method. The format is ADME, organism-based. To be noted: in vivo, po. In a few lines:
as §3

For data set [13], the system named is Mus musculus. As to the kind of experiment: Toxicity in CD1(ICR) mouse assessed as survival at 6.67 mg/kg, ip bid for 3 weeks. To be noted: in vivo, 504 h.
Data set [14] relates to Mus musculus. Kind of data set: Toxicity in CD1(ICR) mouse assessed as induction of weight gain at 6.67 mg/kg, ip bid for 3 weeks. To be noted: in vivo, 504 h.

Broadly, the IC50 is the midpoint of a concentration-inhibition curve. As to `N#C/C(=C\c1ccc([N+](=O)[O-])cc1)C(=O)O`, the IC50 in [1] was 0.5 µM.
In data set [1], `CCc1ccc(/C=C(\C#N)C(=O)O)cc1` registered an IC50 of 0.5 µM.
Same read-out and setting: under `N#C/C(=C\c1ccc(Cl)cc1)C(=O)O` stands 0.5 µM.
On the same count and under the same terms, under `N#C/C(=C\c1ccc(Br)cc1)C(=O)O` stands 0.5 µM.
Still for that read-out and setting: under `N#C/C(=C\c1ccc(C#N)cc1)C(=O)O` stands 0.5 µM; under `N#C/C(=C\c1ccc2c(c1)OCO2)C(=O)O`, 0.5 µM.
As to `CCN(CC)c1ccc(/C=C(\C#N)C(=O)O)cc1`, in [1], half-maximal inhibition (IC50) required 0.07 µM.
On the same count and under the same terms, in the case of `CCCN(CCC)c1ccc(/C=C(\C#N)C(=O)O)cc1` it was 0.01 µM; in that of `CCCCN(CCCC)c1ccc(/C=C(\C#N)C(=O)O)cc1`, 0.03 µM.
Still for that read-out and setting: in the case of `CC(C)CN(CC(C)C)c1ccc(/C=C(\C#N)C(=O)O)cc1` it was 0.1 µM.
On the same count and under the same terms, in the case of `CCCCCN(CCCCC)c1ccc(/C=C(\C#N)C(=O)O)cc1` it was 0.14 µM; in that of `CCCCCCN(CCCCCC)c1ccc(/C=C(\C#N)C(=O)O)cc1`, 0.88 µM; in that of `C=CCN(CC=C)c1ccc(/C=C(\C#N)C(=O)O)cc1`, 0.11 µM.
In the case of `C#CCN(CC#C)c1ccc(/C=C(\C#N)C(=O)O)cc1`, in data set [1], half-maximal inhibition (IC50) required 0.4 µM.
Still for that read-out and setting: under `N#C/C(=C\c1ccc(N(c2ccccc2)c2ccccc2)cc1)C(=O)O` stands 0.03 µM; under `N#C/C(=C\c1ccc(N2CCCC2)cc1)C(=O)O`, 0.07 µM.
On the same count and under the same terms, under `N#C/C(=C\c1ccc(N2CCCCC2)cc1)C(=O)O` stands 0.14 µM.
Same read-out and setting: in the case of `CCCN(CCC)c1ccc(/C=C(\C#N)C(=O)O)c(OC)c1` it was 0.012 µM.
The compound `COc1cc(N(CC(C)C)CC(C)C)ccc1/C=C(\C#N)C(=O)O` gave an IC50 in [1] of 0.011 µM.
The same measure, in the same setting: under `CCCCCN(CCCCC)c1ccc(/C=C(\C#N)C(=O)O)c(OC)c1` stands 0.034 µM.
One may read the solubility as the dissolved amount per volume that the medium holds. A word on the Tmax: it is the time from dosing to the highest level. Take `COc1cc(N(c2ccccc2)c2ccccc2)ccc1/C=C(\C#N)C(=O)[O-].[Na+]`: the IC50 in data set [1] was found to be 0.011 µM. This compound also returned a solubility in data set [2] of 1000 µg/mL. In addition, the Activity entry in the data set with Mus musculus [3], with Mus musculus [4], in the data set on Mus musculus [5], in the data set with Mus musculus [6], with Mus musculus [7] and in the data set with Mus musculus [8] was “Non-toxic” each time. Moreover, the Activity entry with Mus musculus [13] and in the data set with Mus musculus [14] was “Non-toxic” each time. In addition, the Tmax stood at 15 min in data set [9] and 18 min in data set [10]. The Drug excretion result with Mus musculus [11] and in the data set on Mus musculus [12] was “<= 24 hr” each time.
With `C=CCN(CC=C)c1ccc(/C=C(\C#N)C(=O)O)c(OC)c1`, it took 0.029 µM to reach half-maximal inhibition in [1] (IC50).
`COc1cc(N2CCCC2)ccc1/C=C(\C#N)C(=O)[O-].[Na+]`: the IC50 in data set [1] amounted to 0.048 µM. This compound showed a solubility in data set [2] greater than 7000 µg/mL.
The like results for `COc1cc(N2CCCCC2)ccc1/C=C(\C#N)C(=O)[O-].[Na+]` were, in that order, 0.025 µM and greater than 7000 µg/mL.
Compound `Cc1ccc(/C=C(\C#N)C(=O)O)cc1` yielded an IC50 in data set [1] of 0.5 µM.
The compound `CN(C)c1ccc(/C=C(\C#N)C(=O)O)cc1` had an IC50 in data set [1] of 0.14 µM.
With `COc1ccc(/C=C(\C#N)C(=O)O)cc1`, the IC50 in [1] worked out at 0.5 µM.
Still for that read-out and setting: under `N#C/C(=C\c1ccc(F)cc1)C(=O)O` stands 0.5 µM.
